Experimental data: article PMC10570058 (Nucleic Acids Research, 2023)

Experiments:
[1] = test system: Polθ ATPase domain binding to ssDNA; experiment: Microscale thermophoresis
[2] = target: Polθ ATPase domain (human) (UniProt O75417); experiment: mass photometry
[3] = test system: RPE1 TP53−/−BRCA1−/− cells; experiment: DNA fiber assay with S1 nuclease digestion; format: cell-based; details: 200 μM NVB vs vehicle
How it was run: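 Cells (F12, 10% FBS) seeded 24 h, pulsed with 200 μM CldU for 30 min, washed, then 100 μM IdU for 2 h with test compound (200 μM) or DMSO added alongside. CSK permeabilisation 10 min RT. Nuclei were treated with 10 U/ml S1 nuclease (pH 4.6 buffer) for 30 min at 37°C or left undigested. Agarose-plug extraction was used, and ≥200 IdU tracks were scored per treatment (Mann–Whitney).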

[4] = test system: Polθ recruitment to ssDNA in U2OS cells; experiment: Laser micro-irradiation and immunofluorescence, Polθ recruitment to ssDNA; format: cell-based, human; details: 200 μM, 24 h, U2OS POLQ KO cells expressing Myc-Polθ
[5] = test system: Polθ-ATPase domain; experiment: Thermal stability assay; format: binding; details: 500 μM compound vs DMSO

Sequence of Polθ ATPase domain (O75417 67-894): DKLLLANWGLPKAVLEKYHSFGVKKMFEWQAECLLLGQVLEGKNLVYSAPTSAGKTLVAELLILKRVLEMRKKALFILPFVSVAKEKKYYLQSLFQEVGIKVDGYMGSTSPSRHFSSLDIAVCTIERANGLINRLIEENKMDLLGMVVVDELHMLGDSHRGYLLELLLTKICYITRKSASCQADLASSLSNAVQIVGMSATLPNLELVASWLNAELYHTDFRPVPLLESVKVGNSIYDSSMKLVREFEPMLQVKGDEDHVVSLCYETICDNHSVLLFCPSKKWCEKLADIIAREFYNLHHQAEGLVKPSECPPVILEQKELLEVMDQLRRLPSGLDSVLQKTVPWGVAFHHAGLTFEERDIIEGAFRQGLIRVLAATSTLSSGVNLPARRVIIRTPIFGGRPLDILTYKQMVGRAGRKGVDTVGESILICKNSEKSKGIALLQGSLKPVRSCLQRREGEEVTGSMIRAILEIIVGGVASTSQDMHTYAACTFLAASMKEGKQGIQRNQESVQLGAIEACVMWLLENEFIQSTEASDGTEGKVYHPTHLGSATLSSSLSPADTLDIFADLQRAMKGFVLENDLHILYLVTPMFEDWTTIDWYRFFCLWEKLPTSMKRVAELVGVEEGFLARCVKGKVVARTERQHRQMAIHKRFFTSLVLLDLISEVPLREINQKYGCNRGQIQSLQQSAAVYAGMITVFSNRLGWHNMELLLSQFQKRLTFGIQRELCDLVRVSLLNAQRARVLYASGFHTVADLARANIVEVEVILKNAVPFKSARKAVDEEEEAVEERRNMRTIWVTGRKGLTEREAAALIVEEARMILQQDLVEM

## Nc1ncnc2c1ncn2[C@@H]1O[C@H](COP(=O)(O)OP(=O)(O)NP(=O)(O)O)[C@@H](O)[C@H]1O [AMP-PNP]
[1]; 2000 μM AMP-PNP, MST buffer with 5 mM MgCl2
  Effect on Polθ binding to ssDNA: unable to block

## Polθ ATPase domain (from UniProt O75417 67-894) (domain or fragment)
[2]
  stoichiometry N: 4

## CO[C@@H]1[C@@H](OC(N)=O)[C@@H](O)[C@H](Oc2ccc3c(O)c(NC(=O)c4ccc(O)c(CC=C(C)C)c4)c(=O)oc3c2C)OC1(C)C [NVB, Novobiocin]
[3]
  IdU track lengths following S1 nuclease treatment: dramatic shortening
[1]; NVB 100-2000 μM in MST buffer, 120 mM KCl
  Effect on Polθ binding to ssDNA: dose-dependent inhibition
[4]
  Polθ blocked from being recruited to damage sites: ~96%
[5]
  Change in the scattering peak maximum: +2 °C
